Measurements reported in ChEMBL document CHEMBL5705890, “Antitumor activity of an allosteric inhibitor of centromere-associated protein-E” (Proc Natl Acad Sci U S A, 2010).

Columns and labels:
SNB-75 = experiment: Anticancer activity against human SNB-75 cells assessed as cell growth inhibition measured after 72 hrs by DAPI staining based analysis; assay type: functional
SR [1] = experiment: Anticancer activity against human SR cells assessed as cell doubling measured for 72 hrs by DAPI staining based analysis; assay type: functional
HOP-62 = experiment: Anticancer activity against human HOP-62 cells assessed as cell growth inhibition measured after 72 hrs by DAPI staining based analysis; assay type: functional
BV-173 = experiment: Anticancer activity against human BV-173 cells assessed as cell doubling measured for 72 hrs by DAPI staining based analysis; assay type: functional
SNU-449 = experiment: Anticancer activity against human SNU-449 cells assessed as cell growth inhibition measured after 72 hrs by DAPI staining based analysis; assay type: functional
NCI-H1299 [2] = experiment: Antitumor activity against human NCI-H1299 cells in xenograft model assessed as difference between median time to endpoint time of treated versus control group at 62.5 mg/kg; assay type: functional
OVCAR-3 = experiment: Anticancer activity against human OVCAR-3 cells assessed as cell doubling measured for 72 hrs by DAPI staining based analysis; assay type: functional
Y79 = experiment: Anticancer activity against human Y79 cells assessed as cell doubling measured for 72 hrs by DAPI staining based analysis; assay type: functional
G-402 = experiment: Anticancer activity against human G-402 cells assessed as cell doubling measured for 72 hrs by DAPI staining based analysis; assay type: functional
SK-OV-3 = experiment: Antitumor activity against human SK-OV-3 cells in xenograft model assessed as difference between median time to endpoint time of treated versus control group at 125 mg/kg; assay type: functional
[3] = molecular target: Centromere-associated protein E (Homo sapiens, UniProt Q02224); experiment: Binding affinity to wild-type human CENP-E assessed as inhibition constant
Centromere-associated protein E, sequence (Q02224 whole entry, the tested form may be a part): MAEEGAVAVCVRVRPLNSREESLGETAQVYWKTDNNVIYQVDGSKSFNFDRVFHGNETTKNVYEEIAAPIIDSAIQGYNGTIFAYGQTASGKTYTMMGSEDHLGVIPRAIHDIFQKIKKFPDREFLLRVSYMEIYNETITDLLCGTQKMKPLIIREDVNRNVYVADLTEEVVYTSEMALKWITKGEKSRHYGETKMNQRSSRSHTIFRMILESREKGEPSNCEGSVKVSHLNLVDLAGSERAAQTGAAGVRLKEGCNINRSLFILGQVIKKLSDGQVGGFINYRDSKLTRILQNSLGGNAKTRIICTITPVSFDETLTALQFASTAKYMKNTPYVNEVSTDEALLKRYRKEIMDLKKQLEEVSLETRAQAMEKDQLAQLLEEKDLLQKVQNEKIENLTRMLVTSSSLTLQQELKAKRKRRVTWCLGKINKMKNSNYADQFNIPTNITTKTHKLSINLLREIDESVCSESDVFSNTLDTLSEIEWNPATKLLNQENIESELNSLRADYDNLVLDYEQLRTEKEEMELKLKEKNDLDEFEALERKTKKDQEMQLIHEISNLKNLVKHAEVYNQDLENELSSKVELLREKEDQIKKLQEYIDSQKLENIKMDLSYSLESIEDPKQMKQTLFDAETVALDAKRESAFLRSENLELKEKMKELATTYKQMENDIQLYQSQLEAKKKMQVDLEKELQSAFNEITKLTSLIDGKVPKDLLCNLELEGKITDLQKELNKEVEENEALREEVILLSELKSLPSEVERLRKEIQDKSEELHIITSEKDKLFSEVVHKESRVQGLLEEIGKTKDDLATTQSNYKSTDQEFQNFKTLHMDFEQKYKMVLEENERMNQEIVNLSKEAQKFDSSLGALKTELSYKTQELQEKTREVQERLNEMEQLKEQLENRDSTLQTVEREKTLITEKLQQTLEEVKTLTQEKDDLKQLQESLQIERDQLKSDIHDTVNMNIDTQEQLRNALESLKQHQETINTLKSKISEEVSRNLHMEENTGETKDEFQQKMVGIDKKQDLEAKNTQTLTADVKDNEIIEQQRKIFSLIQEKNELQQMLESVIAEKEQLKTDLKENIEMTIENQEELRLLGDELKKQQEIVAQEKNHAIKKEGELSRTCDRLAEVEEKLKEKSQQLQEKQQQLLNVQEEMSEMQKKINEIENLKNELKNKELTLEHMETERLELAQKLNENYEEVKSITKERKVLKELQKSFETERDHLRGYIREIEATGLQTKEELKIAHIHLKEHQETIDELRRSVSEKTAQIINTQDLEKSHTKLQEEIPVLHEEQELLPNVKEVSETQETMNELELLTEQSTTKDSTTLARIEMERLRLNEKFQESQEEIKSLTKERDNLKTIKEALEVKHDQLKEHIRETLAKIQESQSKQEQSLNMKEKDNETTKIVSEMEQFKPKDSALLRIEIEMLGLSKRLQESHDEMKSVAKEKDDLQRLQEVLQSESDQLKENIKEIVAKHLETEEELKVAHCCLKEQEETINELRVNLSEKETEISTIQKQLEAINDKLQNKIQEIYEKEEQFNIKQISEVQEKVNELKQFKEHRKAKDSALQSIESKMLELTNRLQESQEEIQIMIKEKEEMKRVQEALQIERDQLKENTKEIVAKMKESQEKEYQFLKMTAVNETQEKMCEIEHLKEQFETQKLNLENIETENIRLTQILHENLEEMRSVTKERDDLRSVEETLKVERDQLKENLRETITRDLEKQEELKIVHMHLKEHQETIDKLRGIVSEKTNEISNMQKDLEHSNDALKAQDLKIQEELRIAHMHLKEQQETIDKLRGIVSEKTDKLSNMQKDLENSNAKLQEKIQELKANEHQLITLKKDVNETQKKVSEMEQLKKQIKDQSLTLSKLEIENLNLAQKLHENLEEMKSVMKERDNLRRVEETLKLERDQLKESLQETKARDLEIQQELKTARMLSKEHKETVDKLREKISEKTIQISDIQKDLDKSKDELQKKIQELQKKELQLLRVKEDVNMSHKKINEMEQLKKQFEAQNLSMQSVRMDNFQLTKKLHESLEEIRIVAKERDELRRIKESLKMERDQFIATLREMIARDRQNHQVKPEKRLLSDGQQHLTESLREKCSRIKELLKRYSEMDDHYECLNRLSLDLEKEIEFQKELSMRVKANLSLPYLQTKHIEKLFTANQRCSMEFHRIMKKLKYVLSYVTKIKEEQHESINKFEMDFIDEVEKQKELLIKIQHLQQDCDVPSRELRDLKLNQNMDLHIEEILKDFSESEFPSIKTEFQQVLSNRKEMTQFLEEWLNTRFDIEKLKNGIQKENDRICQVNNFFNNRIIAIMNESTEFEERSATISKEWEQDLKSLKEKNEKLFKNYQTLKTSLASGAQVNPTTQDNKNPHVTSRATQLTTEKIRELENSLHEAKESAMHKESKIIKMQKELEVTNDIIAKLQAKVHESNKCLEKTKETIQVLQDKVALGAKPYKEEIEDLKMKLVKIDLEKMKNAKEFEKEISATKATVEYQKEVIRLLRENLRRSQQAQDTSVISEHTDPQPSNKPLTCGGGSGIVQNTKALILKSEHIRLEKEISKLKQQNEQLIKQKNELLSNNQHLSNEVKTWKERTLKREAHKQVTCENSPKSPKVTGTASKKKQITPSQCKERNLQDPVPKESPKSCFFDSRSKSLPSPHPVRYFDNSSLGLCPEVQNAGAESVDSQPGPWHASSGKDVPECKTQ
Outline: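 CENP-E motor domain (residues 2–340, C-terminal 6-his, from E. coli BL21(DE3)) run in MT-stimulated ATPase with 500 μM ATP, 5 μM paclitaxel-stabilized MT, 1 nM enzyme in PEM25 buffer, pH 6.8. Apparent Ki taken from the concentration-response curves with explicit correction for enzyme concentration.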

Raji [4] = experiment: Anticancer activity against human Raji cells assessed as cell doubling measured for 72 hrs by DAPI staining based analysis; assay type: functional
EFM-19 = experiment: Anticancer activity against human EFM-19 cells assessed as cell doubling measured for 72 hrs by DAPI staining based analysis; assay type: functional
NCI-H1299 [5] = experiment: Anticancer activity against human NCI-H1299 cells assessed as cell doubling measured for 72 hrs by DAPI staining based analysis; assay type: functional
SR [6] = experiment: Anticancer activity against human SR cells assessed as cell growth inhibition measured after 72 hrs by DAPI staining based analysis; assay type: functional
U2OS = experiment: Anticancer activity against human U2OS cells assessed as cell doubling measured for 72 hrs by DAPI staining based analysis; assay type: functional
HN5 = experiment: Anticancer activity against human HN5 cells assessed as cell growth inhibition measured after 72 hrs by DAPI staining based analysis; assay type: functional
A-427 = experiment: Anticancer activity against human A-427 cells assessed as cell growth inhibition measured after 72 hrs by DAPI staining based analysis; assay type: functional
Outline: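 Cells were seeded and, after 24 h, DNA content was read as T0. Cells were then exposed to varying drug concentrations for a further 72 h (T72). Fixed cells were DAPI-stained and DNA content measured by automated imaging. T72 values were normalized to T0. GI50 is the concentration giving 50% growth inhibition between T0 and Ymax, obtained by curve fitting.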

[7] = Anticancer activity against human SKO-007 cells assessed as cell growth inhibition measured after 72 hrs by DAPI staining based analysis; assay type: functional
NCI-H1299 [8] = experiment: Antitumor activity against human NCI-H1299 cells in xenograft model assessed as tumor growth delay at 62.5 mg/kg relative to control; assay type: functional
DoTc2-4510 = experiment: Anticancer activity against human DoTc2-4510 cells assessed as cell doubling measured for 72 hrs by DAPI staining based analysis; assay type: functional
SNU-387 = experiment: Anticancer activity against human SNU-387 cells assessed as cell growth inhibition measured after 72 hrs by DAPI staining based analysis; assay type: functional
MES-SA = experiment: Anticancer activity against human MES-SA cells assessed as cell doubling measured for 72 hrs by DAPI staining based analysis; assay type: functional
SNU-475 = experiment: Anticancer activity against human SNU-475 cells assessed as cell doubling measured for 72 hrs by DAPI staining based analysis; assay type: functional
UMUC3 = experiment: Anticancer activity against human UM-UC-3 cells assessed as cell doubling measured for 72 hrs by DAPI staining based analysis; assay type: functional
BPH-1 = experiment: Anticancer activity against human BPH-1 cells assessed as cell doubling measured for 72 hrs by DAPI staining based analysis; assay type: functional
SW837 = experiment: Anticancer activity against human SW837 cells assessed as cell growth inhibition measured after 72 hrs by DAPI staining based analysis; assay type: functional
FaDu = experiment: Anticancer activity against human FaDu cells assessed as cell doubling measured for 72 hrs by DAPI staining based analysis; assay type: functional
NCI-H23 = experiment: Anticancer activity against human NCI-H23 cells assessed as cell doubling measured for 72 hrs by DAPI staining based analysis; assay type: functional
[9] = Anticancer activity against human NL-SCLC3 cells assessed as cell growth inhibition measured after 72 hrs by DAPI staining based analysis; assay type: functional
NCI-H747 = experiment: Anticancer activity against human NCI-H747 cells assessed as cell growth inhibition measured after 72 hrs by DAPI staining based analysis; assay type: functional
NCI-H1299 [10] = experiment: Antitumor activity against human NCI-H1299 cells in xenograft model assessed as tumor growth delay at 125 mg/kg relative to control; assay type: functional
NCI-H460 [11] = experiment: Antitumor activity against human NCI-H460 cells in xenograft model assessed as difference between median time to endpoint time of treated versus control group at 125 mg/kg; assay type: functional
SW480 = experiment: Anticancer activity against human SW480 cells assessed as cell doubling measured for 72 hrs by DAPI staining based analysis; assay type: functional
NCI-H460 [12] = experiment: Anticancer activity against human NCI-H460 cells assessed as cell doubling measured for 72 hrs by DAPI staining based analysis; assay type: functional
J82 = experiment: Anticancer activity against human J82 cells assessed as cell doubling measured for 72 hrs by DAPI staining based analysis; assay type: functional
RPMI-8226 = experiment: Anticancer activity against human RPMI-8226 cells assessed as cell doubling measured for 72 hrs by DAPI staining based analysis; assay type: functional
MCF7 = experiment: Antitumor activity against human MCF7 cells in xenograft model assessed as tumor growth delay at 62.5 mg/kg relative to control; assay type: functional
[13] = Anticancer activity against human UM-SCC-12 cells assessed as cell doubling measured for 72 hrs by DAPI staining based analysis; assay type: functional
Raji [14] = experiment: Anticancer activity against human Raji cells assessed as cell growth inhibition measured after 72 hrs by DAPI staining based analysis; assay type: functional
Caov-3 cell line = experiment: Anticancer activity against human Caov-3 cells assessed as cell doubling measured for 72 hrs by DAPI staining based analysis; assay type: functional
HepG2 = experiment: Anticancer activity against human HepG2 cells assessed as cell doubling measured for 72 hrs by DAPI staining based analysis; assay type: functional

Structure (SMILES): CC(C)Oc1ccc(C(=O)N[C@H](CNC(=O)CN(C)C)Cc2ccc(-c3cn4cccc([C@H](C)O)c4n3)cc2)cc1Cl [GSK-923295A]
- GI50 (SNB-75): 26 nM
- Activity (SR [1]): 2.84
- GI50 (HOP-62): 20 nM
- Activity (BV-173): 2.16
- GI50 (SNU-449): 236 nM
- Time (NCI-H1299 [2]): 3.3 days
- Activity (OVCAR-3): 1.56
- Activity (Y79): 4.11
- Activity (G-402): 1.76
- Time (SK-OV-3): >95 days
- Ki [3]: 3.2 nM
- Activity (Raji [4]): 3.26
- Activity (EFM-19): 1.43
- Activity (NCI-H1299 [5]): 2.78
- GI50 (SR [6]): 29 nM
- Activity (U2OS): 3.08
- GI50 (HN5): 118 nM
- GI50 (A-427): 97 nM
- GI50 [7]: 60 nM
- Activity (NCI-H1299 [8]): 15%
- Activity (DoTc2-4510): 2.17
- GI50 (SNU-387): 32 nM
- Activity (MES-SA): 3.22
- Activity (SNU-475): 1.8
- Activity (UMUC3): 2.44
- Activity (BPH-1): 2.08
- GI50 (SW837): 33 nM
- Activity (FaDu): 2.61
- Activity (NCI-H23): 2.04
- GI50 [9]: 31 nM
- GI50 (NCI-H747): 163 nM
- Activity (NCI-H1299 [10]): 76%
- Time (NCI-H460 [11]): 37.2 days
- Activity (SW480): 2.21
- Activity (NCI-H460 [12]): 3.86
- Activity (J82): 2.04
- Activity (RPMI-8226): 1.96
- Activity (MCF7): 20%
- Activity [13]: 1.78
- GI50 (Raji [14]): 41 nM
- Activity (Caov-3 cell line): 2.17
- Activity (HepG2): 2.45
